Assay results from ChEMBL document CHEMBL5678805, “Intermittent administration of MEK inhibitor GDC-0973 plus PI3K inhibitor GDC-0941 triggers robust apoptosis and tumor growth inhibition” (Cancer Res, 2012).
pIC50: −log10 of the molar value. Activity calls are given as the source filed them. No cut-off for these calls is given here.

Assays:
NCI-H2122 = test: Antiproliferative activity against human NCI-H2122 cells assessed as reduction in cell viability incubated for 96 hrs in presence of 4-(2-(1H-indazol-4-yl)-6-((4-(methylsulfonyl)piperazin-1-yl)methyl)thieno[3,2-d]pyrimidin-4-yl)morpholine; type: functional, cell-based
Calu-6 [1] = test: Antitumor activity against human Calu-6 cells harboring KRAS Q61K and TP53 R196 mutant xenografted in mouse assessed as tumor growth inhibition at 2.5 mg/kg, po; type: functional; conditions: read-out: TGI
In short: (§1)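 Single-agent dose ranging in human tumor xenograft mice at 2.5, 5 or 10 mg/kg oral. Tumor volume was measured by caliper as (L×W×W)/2. %TGI = 100×[1 − AUC(treatment/d)/AUC(vehicle/d)] from the fitted growth curve per dose group, relative to vehicle.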

[2] = biological target: Serine/threonine-protein kinase Nek3 (Homo sapiens, UniProt P51956); test: Inhibition of NEK3 (unknown origin)
A-375 = test: Antitumor activity against human A-375 cells harboring BRAF V600E/CDKN2A E61 mutant xenografted in mouse assessed as tumor growth inhibition at 10 mg/kg, po; type: functional; conditions: A-375, read-out: TGI
In short: (§2)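 Mice carrying human tumor xenografts dosed orally once daily for 21 consecutive days. Tumor volume measured by calipers as (L×W×W)/2. %TGI = 100×[1 − AUC(treatment/day)/AUC(vehicle/day)], using the area under the fitted growth curve relative to vehicle.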

EBC-1 = test: Antitumor activity against human EBC-1 cells harboring MET amp and EGFR G719S/L858R mutant xenografted in mouse assessed as tumor growth inhibition at 10 mg/kg, po; type: functional; conditions: read-out: TGI; in short: as §1
[3] = biological target: Serine/threonine-protein kinase MARK1 (Homo sapiens, UniProt Q9P0L2); test: Inhibition of MARK1 (unknown origin)
[4] = biological target: Serine/threonine-protein kinase Chk2 (Homo sapiens, UniProt O96017); test: Inhibition of CHK2 (unknown origin)
[5] = biological target: RAC-beta serine/threonine-protein kinase (Homo sapiens, UniProt P31751); test: Inhibition of Akt2 (unknown origin)
[6] = biological target: Serine/threonine-protein kinase Chk1 (Homo sapiens, UniProt O14757); test: Inhibition of CHK1 (unknown origin)
Misshapen-like kinase 1 = Misshapen-like kinase 1 (Homo sapiens, UniProt Q8N4C8); test: Inhibition of MINK (unknown origin)
A549 = test: Antitumor activity against human A549 cells harboring KRAS G12S/LKB1Q37/SMARCA4 Q729/CDKN2A mutant xenografted in mouse assessed as tumor growth inhibition at 10 mg/kg, po; type: functional; conditions: read-out: TGI; in short: as §1
[7] = biological target: Inhibitor of nuclear factor kappa-B kinase subunit alpha (Homo sapiens, UniProt O15111); test: Inhibition of IKKa (unknown origin)
[8] = biological target: Vascular endothelial growth factor receptor 1 (Homo sapiens, UniProt P17948); test: Inhibition of Flt1 (unknown origin)
Calu-6 [9] = test: Antitumor activity against human Calu-6 cells harboring KRAS Q61K and TP53 R196 mutant xenografted in mouse assessed as tumor growth inhibition at 5 mg/kg, po; type: functional; conditions: read-out: TGI; in short: as §1
Aurora kinase A = Aurora kinase A (Homo sapiens, UniProt O14965); test: Inhibition of AuroraA (unknown origin)
[10] = biological target: Rho-associated protein kinase 1 (Homo sapiens, UniProt Q13464); test: Inhibition of ROCK1 (unknown origin)
888-mel = test: Inhibition of AKT phosphorylation in human 888-mel cells preincubated with compound for 24 hrs followed by compound washout and measured after 2 hrs in presence of 4-(2-(1H-indazol-4-yl)-6-((4-(methylsulfonyl)piperazin-1-yl)methyl)thieno[3,2-d]pyrimidin-4-yl)morpholine by immunoblotting analysis; type: cell-based
In short: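 The medium was then exchanged to remove compound. Lysates were prepared 2 and 24 h after washout and immunoblotted for cleaved PARP, p-AKT and p-ERK using HRP secondary antibody and ECL.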

537-mel = test: Antitumor activity against human 537-mel cells harboring PTEN null mutation xenografted in mouse assessed as tumor growth inhibition at 2.5 mg/kg, po; type: functional; conditions: read-out: TGI; in short: as §2
[11] = biological target: Serine/threonine-protein kinase PLK3 (Homo sapiens, UniProt Q9H4B4); test: Inhibition of Plk3 (unknown origin)
[12] = biological target: Serine/threonine-protein kinase PAK 2 (Homo sapiens, UniProt Q13177); test: Inhibition of PAK2 (unknown origin)
A2058 [13] = test: (§3) Antitumor activity against human A2058 cells harboring BRAF V600E/PTEN deletion mutant xenografted in mouse assessed as decrease in cyclin D1 level at 15 mg/kg, po administered every third day for 21 days and measured after 72 hrs post dose in presence of 4-(2-(1H-indazol-4-yl)-6-((4-(methylsulfonyl)piperazin-1-yl)methyl)thieno[3,2-d]pyrimidin-4-yl)morpholine by Western blot analysis; type: functional, organism-based; conditions: time 576.0 hrs
[14] = biological target: Serine/threonine-protein kinase pim-2 (Homo sapiens, UniProt Q9P1W9); test: Inhibition of PIM2 (unknown origin)
DLD-1 = test: Antitumor activity against human DLD-1 cells xenografted in mouse assessed as tumor growth inhibition at 10 mg/kg, po administered every third day for 21 days; type: functional; conditions: DLD-1, 504 h, time 21 day, read-out: TGI
In short: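 Human tumor xenografts in mice. Drugs given orally, as single agents or combined with the PI3K inhibitor. Schedules were daily (QD) or every third day (Q3D) over 21 days. Tumor volume was measured by caliper as (L×W×W)/2. %TGI = 100×[1 − AUC(treatment/d)/AUC(vehicle/d)] from fitted growth curves, with group means. Tumor lysates were immunoblotted for pS6.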

A2058 [15] = test: as §3, with “increase” for “decrease”, “Bim” for “cyclin D1”; type: functional, organism-based; conditions: time 576.0 hrs
[16] = biological target: Interleukin-1 receptor-associated kinase 1 (Homo sapiens, UniProt P51617); test: Inhibition of IRAK1 (unknown origin)
MIA PaCa-2 = test: Antitumor activity against human MIA PaCa-2 cells harboring KRAS G12C/NOTCH1 L2458V mutant xenografted in mouse assessed as tumor growth inhibition at 10 mg/kg, po; type: functional; conditions: read-out: TGI; in short: as §1
[17] = biological target: Beta-adrenergic receptor kinase 1 (Homo sapiens, UniProt P25098); test: Inhibition of GRK2 (unknown origin)
[18] = biological target: Platelet-derived growth factor receptor alpha (Homo sapiens, UniProt P16234); test: Inhibition of PDGFRalpha (unknown origin)
A2058 [19] = test: as §3, with “suppression of ERK phosphorylation” for “decrease in cyclin D1 level”; type: functional, organism-based; conditions: time 576.0 hrs
KP-4 = test: Antitumor activity against human KP-4 cells harboring KRAS G12D mutant xenografted in mouse assessed as tumor growth inhibition at 5 mg/kg, po; type: functional; conditions: read-out: TGI; in short: as §1

Chain of Platelet-derived growth factor receptor alpha (P16234 whole entry): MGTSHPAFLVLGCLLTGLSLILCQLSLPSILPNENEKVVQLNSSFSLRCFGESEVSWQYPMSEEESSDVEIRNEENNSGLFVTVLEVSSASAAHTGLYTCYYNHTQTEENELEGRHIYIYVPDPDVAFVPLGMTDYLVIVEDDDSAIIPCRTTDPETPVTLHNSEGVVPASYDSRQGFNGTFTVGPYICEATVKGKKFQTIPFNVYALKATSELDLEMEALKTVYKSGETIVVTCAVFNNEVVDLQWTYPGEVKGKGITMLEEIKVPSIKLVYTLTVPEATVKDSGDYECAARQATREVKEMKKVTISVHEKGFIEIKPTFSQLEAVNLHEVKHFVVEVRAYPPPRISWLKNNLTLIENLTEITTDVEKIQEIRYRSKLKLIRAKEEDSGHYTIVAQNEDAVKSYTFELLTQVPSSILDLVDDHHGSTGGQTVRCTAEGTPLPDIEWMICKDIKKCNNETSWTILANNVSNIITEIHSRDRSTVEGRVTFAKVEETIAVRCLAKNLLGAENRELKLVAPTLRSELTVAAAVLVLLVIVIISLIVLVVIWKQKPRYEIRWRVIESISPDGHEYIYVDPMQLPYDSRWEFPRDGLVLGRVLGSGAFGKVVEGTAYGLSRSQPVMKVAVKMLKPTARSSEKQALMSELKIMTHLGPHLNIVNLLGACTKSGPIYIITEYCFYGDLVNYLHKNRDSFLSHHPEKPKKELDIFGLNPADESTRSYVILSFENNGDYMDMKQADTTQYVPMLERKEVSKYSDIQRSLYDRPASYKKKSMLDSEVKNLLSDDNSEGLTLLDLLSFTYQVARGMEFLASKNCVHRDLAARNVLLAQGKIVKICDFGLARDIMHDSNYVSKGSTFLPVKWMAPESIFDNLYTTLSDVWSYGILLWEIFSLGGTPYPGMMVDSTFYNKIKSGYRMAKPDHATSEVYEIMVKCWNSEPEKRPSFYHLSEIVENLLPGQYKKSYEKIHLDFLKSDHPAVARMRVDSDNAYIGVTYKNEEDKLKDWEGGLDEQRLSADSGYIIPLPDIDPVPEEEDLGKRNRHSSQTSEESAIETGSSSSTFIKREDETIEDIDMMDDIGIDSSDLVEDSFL
Chain of Serine/threonine-protein kinase PAK 2 (Q13177 whole entry): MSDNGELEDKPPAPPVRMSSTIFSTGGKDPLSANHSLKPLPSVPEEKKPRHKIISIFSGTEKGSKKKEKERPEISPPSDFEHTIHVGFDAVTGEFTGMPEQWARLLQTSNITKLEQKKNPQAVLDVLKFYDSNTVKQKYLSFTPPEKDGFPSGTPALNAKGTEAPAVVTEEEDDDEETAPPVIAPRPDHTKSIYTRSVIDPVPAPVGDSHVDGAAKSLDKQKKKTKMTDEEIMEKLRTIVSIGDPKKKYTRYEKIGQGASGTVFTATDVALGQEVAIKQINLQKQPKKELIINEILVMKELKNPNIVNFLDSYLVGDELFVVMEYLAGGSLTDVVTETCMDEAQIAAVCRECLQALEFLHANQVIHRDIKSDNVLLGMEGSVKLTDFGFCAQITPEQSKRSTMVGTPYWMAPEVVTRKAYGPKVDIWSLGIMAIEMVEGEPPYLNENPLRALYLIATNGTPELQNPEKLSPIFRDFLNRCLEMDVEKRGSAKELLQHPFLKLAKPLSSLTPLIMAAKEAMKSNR
Chain of RAC-beta serine/threonine-protein kinase (P31751 whole entry): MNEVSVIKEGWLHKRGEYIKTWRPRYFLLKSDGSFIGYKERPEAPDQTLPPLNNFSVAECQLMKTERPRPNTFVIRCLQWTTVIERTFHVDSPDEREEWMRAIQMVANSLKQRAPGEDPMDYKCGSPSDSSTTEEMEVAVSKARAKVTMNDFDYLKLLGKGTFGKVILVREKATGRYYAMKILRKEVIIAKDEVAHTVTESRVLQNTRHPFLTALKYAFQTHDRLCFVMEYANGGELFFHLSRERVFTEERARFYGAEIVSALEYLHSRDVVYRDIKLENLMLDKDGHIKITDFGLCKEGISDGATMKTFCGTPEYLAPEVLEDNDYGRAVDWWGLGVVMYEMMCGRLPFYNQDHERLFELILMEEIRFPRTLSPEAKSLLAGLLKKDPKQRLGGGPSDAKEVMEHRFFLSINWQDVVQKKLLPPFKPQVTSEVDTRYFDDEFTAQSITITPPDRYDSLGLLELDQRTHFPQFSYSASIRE
Chain of Beta-adrenergic receptor kinase 1 (P25098 whole entry): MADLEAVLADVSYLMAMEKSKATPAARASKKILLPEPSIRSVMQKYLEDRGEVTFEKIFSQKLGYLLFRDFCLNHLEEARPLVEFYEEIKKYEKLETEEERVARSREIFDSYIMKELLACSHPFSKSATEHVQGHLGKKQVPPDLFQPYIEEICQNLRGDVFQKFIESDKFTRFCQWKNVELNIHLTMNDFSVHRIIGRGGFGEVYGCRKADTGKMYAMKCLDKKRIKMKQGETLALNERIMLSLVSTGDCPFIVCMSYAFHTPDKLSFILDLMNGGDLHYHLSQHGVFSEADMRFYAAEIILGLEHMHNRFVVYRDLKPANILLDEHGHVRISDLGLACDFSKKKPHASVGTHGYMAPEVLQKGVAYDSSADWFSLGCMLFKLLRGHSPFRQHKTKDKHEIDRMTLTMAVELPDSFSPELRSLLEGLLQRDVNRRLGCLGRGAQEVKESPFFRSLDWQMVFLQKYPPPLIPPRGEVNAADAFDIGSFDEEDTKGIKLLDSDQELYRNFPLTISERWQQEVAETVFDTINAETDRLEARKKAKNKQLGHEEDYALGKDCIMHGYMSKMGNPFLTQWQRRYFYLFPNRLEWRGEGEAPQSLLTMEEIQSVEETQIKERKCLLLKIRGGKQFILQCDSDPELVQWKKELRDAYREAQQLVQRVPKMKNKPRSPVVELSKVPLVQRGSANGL
Chain of Serine/threonine-protein kinase MARK1 (Q9P0L2 whole entry): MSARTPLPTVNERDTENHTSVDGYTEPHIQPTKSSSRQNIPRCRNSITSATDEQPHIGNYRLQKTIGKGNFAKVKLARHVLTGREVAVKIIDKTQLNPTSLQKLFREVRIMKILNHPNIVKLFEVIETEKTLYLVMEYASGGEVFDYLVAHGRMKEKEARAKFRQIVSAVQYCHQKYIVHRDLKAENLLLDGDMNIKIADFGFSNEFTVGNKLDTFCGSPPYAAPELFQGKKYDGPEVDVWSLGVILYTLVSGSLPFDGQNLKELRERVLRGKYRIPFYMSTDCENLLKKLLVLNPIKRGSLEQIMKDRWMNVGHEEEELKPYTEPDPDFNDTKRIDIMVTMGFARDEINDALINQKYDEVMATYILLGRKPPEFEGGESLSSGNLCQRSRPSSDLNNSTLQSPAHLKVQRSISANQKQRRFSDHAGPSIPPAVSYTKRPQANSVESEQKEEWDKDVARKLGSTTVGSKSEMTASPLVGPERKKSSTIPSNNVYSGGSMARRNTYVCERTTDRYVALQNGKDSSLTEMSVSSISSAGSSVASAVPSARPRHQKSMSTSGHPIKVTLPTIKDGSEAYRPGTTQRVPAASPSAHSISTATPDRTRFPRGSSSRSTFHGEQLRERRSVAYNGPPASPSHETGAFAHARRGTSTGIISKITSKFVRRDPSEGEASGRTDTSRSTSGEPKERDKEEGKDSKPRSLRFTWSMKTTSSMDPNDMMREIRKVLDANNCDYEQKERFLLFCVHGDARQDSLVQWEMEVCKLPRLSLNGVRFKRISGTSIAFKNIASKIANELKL
Chain of Serine/threonine-protein kinase Chk1 (O14757 whole entry): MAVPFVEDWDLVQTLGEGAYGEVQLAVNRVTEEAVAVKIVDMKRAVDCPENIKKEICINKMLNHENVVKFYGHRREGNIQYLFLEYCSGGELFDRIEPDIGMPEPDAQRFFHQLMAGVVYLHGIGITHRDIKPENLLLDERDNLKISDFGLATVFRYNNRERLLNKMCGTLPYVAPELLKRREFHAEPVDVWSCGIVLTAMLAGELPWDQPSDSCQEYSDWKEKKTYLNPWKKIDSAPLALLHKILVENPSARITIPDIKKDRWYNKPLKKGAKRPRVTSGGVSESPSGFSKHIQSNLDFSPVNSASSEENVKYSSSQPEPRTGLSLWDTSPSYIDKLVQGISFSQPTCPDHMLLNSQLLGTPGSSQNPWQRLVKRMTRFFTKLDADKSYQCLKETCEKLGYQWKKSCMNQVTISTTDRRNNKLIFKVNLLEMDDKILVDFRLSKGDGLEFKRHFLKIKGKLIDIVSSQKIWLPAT
Chain of Inhibitor of nuclear factor kappa-B kinase subunit alpha (O15111 whole entry): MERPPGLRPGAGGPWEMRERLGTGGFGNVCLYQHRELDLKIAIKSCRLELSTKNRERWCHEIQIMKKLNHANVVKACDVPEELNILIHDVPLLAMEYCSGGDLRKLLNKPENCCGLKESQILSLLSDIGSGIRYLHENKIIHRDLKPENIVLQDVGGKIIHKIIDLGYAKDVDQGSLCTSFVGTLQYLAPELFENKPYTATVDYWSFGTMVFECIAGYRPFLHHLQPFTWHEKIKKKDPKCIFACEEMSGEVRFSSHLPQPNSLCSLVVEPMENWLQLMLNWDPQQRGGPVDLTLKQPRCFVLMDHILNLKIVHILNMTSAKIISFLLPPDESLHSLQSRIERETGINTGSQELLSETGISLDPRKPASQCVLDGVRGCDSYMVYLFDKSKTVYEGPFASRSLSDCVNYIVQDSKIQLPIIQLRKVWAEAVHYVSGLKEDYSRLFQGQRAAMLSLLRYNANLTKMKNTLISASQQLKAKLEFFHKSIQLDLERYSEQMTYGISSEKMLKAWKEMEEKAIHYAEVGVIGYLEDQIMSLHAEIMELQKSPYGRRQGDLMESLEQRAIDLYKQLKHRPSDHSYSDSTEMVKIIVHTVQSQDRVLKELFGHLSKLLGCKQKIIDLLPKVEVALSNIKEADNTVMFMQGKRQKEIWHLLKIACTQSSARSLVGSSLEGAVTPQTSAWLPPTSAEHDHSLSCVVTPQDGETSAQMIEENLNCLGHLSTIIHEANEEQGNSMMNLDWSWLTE

With `O=C(c1ccc(F)c(F)c1Nc1ccc(I)cc1F)N1CC(O)([C@@H]2CCCCN2)C1` [COBIMETINIB] the Activity (NCI-H2122) was “inactive”, the inhibition in vivo at 2.5 mg/kg (Calu-6 [1]) was 27.5% and the pIC50 [2] was less than 5.00. It also gave an inhibition in vivo at 10 mg/kg (A-375) of 122%, an inhibition in vivo at 10 mg/kg (EBC-1) of 40% and a pIC50 [3] of less than 5.00. It also gave a pIC50 [4] of less than 5.00, a pIC50 [5] of less than 5.00 and a pIC50 [6] of less than 5.00. It also gave a pIC50 (Misshapen-like kinase 1) of less than 5.00, an inhibition in vivo at 10 mg/kg (A549) of 108% and a pIC50 [7] of less than 5.00. The pIC50 [8] was less than 5.00, the inhibition in vivo at 5 mg/kg (Calu-6 [9]) was 80% and the pIC50 (Aurora kinase A) was less than 5.00. For the same compound, the pIC50 [10] was less than 5.00, the inhibition (888-mel) was “Active” and the inhibition in vivo at 2.5 mg/kg (537-mel) was 69%. The pIC50 [11] was less than 5.00, the pIC50 [12] was less than 5.00 and the Activity (A2058 [13]) was “Active”. The pIC50 [14] was less than 5.00, the inhibition in vivo at 10 mg/kg (DLD-1) was 18% and the Activity (A2058 [15]) was “Active”. It also gave a pIC50 [16] of less than 5.00, an inhibition in vivo at 10 mg/kg (MIA PaCa-2) of 12% and a pIC50 [17] of less than 5.00. The pIC50 [18] was less than 5.00, the Activity (A2058 [19]) was “Active” and the inhibition in vivo at 5 mg/kg (KP-4) was 69.5%.
